Results on 29 compounds are retold here after ChEMBL document CHEMBL1140655, “Design and synthesis of hepatoselective, pyrrole-based HMG-CoA reductase inhibitors” (Bioorg Med Chem Lett, 2007).

The source made the active and inactive calls. The rule behind the calls is not given here.

The target of test [1] is T1, 3-hydroxy-3-methylglutaryl-coenzyme A reductase (Homo sapiens, UniProt P04035).
T1 sequence (P04035 whole entry): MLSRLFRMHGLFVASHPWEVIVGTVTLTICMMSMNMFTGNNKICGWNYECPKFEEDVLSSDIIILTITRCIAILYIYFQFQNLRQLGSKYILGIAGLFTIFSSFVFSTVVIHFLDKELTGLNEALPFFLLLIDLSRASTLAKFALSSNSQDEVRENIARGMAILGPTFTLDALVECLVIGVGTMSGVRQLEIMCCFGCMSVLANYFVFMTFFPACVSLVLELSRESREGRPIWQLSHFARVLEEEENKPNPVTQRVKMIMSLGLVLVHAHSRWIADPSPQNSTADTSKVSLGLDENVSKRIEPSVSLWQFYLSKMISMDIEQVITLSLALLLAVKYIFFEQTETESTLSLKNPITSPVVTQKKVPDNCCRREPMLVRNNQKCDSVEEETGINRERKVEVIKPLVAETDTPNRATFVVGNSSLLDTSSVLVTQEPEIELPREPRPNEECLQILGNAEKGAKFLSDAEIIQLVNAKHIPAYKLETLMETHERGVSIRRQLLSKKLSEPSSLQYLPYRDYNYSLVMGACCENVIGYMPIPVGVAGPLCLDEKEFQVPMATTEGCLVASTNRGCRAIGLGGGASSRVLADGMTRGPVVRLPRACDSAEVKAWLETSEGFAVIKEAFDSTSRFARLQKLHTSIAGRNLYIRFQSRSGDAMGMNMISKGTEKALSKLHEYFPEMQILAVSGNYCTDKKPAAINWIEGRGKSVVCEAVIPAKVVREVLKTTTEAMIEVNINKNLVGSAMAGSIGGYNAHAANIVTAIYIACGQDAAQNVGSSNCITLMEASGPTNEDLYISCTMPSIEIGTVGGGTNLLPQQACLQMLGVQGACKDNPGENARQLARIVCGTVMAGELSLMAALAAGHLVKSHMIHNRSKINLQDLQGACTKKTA
Briefly: Inhibition of HMG-CoA reductase.

The subject of the next test is Hepatocyte. Briefly: Inhibition of cholesterol synthesis in rat hepatocyte. Type of test: functional, cell-based.
The next test has as its system Mus musculus. Briefly: Inhibition of acute cholesterol synthesis in mouse at 1 mg/kg. Type of test: functional. The note with it: for inhibition in vivo at 1 mg/kg: read-out: Inhibition.
Test [2] in a line: Inhibition of cholesterol synthesis in rat myocyte. The note with it: Ventricular myocyte. It is filed as functional, cell-based.
A short description of test [3]: Reduction in LDL cholesterol on cholestyramine-primed hamster serum at 10 mg/kg, po after 7 days. It is filed as functional. Set-up: scale not given: the % may be the effect or the level left. The procedure, abridged:
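Cholestyramine-primed hamsters were dosed orally at 10 mg/kg once daily for 7 days. At the end of treatment, serum LDL-C was measured and percent reduction calculated against an untreated control group.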

The IC50 is the concentration that inhibits the measured activity by half. In the case of `Cc1cnc(CNC(=O)c2c(-c3ccccc3)c(-c3ccc(F)cc3)c(CC[C@@H](O)C[C@@H](O)CC(=O)O)n2C(C)C)[nH]1`, the IC50 in test [1] was 3.4 nM; in the test on Hepatocyte, 0.5 nM; in test [2], 10400 nM. Also, the inhibition in vivo at 1 mg/kg in the test on Mus musculus was found to be 11%.

Regarding `CC(C)n1c(CC[C@@H](O)C[C@@H](O)CC(=O)O)c(-c2ccc(F)cc2)c(-c2ccccc2)c1C(=O)Nc1ccc(C(=O)O)cc1`, the half-inhibitory concentration (IC50) in test [1] worked out at 0.3 nM; in the test with Hepatocyte, 0.1 nM; in test [2] it was 12600 nM. The inhibition entry with Mus musculus was “inactive”.

On to `CC(C)n1c(CC[C@@H](O)C[C@@H](O)CC(=O)O)c(-c2ccc(F)cc2)c(-c2ccccc2)c1C(=O)Nc1ccccc1`, for which the IC50 is 1.8 nM in test [1], 1 nM with Hepatocyte and 229 nM in test [2]. Further, the inhibition in vivo at 1 mg/kg in the test on Mus musculus is 57%.

On to `Cc1cc(CNC(=O)c2c(-c3ccccc3)c(-c3ccc(F)cc3)c(CC[C@@H](O)C[C@@H](O)CC(=O)O)n2C(C)C)nn1C`, for which the results for the concentration for half-maximal inhibition (IC50) (in test [1]; in the test with Hepatocyte; in test [2]) were 0.6 nM, 0.9 nM and 3230 nM, respectively. In addition, the inhibition in vivo at 1 mg/kg in the test with Mus musculus worked out at 19%.

On to `CC(C)n1c(CC[C@@H](O)C[C@@H](O)CC(=O)O)c(-c2ccc(F)cc2)c(-c2ccccc2)c1C(=O)Nc1ccc(C(N)=O)cc1`, for which the IC50 in test [1] amounted to 0.3 nM; in the test on Hepatocyte it was 0.1 nM; in test [2], 684 nM. The inhibition in vivo at 1 mg/kg in the test with Mus musculus turned out to be 45%.

As for `CC(C)n1c(CC[C@@H](O)C[C@@H](O)CC(=O)O)c(-c2ccc(F)cc2)c(-c2ccccc2)c1C(=O)N(C)C`, the concentration for half-maximal inhibition (IC50) was found to be 20 nM in test [1], 0.9 nM in the test with Hepatocyte and 1580 nM in test [2]. In addition, the inhibition in vivo at 1 mg/kg in the test on Mus musculus was found to be 85%.

For the compound `CC(C)n1c(CC[C@@H](O)C[C@@H](O)CC(=O)O)c(-c2ccc(F)cc2)c(-c2ccccc2)c1C(=O)Nc1ccc(S(N)(=O)=O)cc1`, the results for the 50% inhibitory concentration (IC50) (in test [1]; in the test on Hepatocyte; in test [2]) were 2.9 nM, 0.3 nM and 1790 nM, respectively. For the same compound, the inhibition in vivo at 1 mg/kg in the test on Mus musculus came to 32%.

`Cc1csc(CNC(=O)c2c(-c3ccccc3)c(-c3ccc(F)cc3)c(CC[C@@H](O)C[C@@H](O)CC(=O)O)n2C(C)C)n1`: the IC50 in test [1] worked out at 1.5 nM; in the test on Hepatocyte, 1.5 nM; in test [2], 1010 nM. Further, the inhibition in vivo at 1 mg/kg with Mus musculus was 33%.

Take `CC(C)n1c(CC[C@@H](O)C[C@@H](O)CC(=O)O)c(-c2ccc(F)cc2)c(-c2ccc(F)cc2)c1C(=O)Nc1ccccc1`: the values for the concentration for half-maximal inhibition (IC50) (in the test on Hepatocyte; in test [2]) were 0.4 nM and 145 nM, respectively. In the test with Mus musculus, the inhibition in vivo at 1 mg/kg came out at 75%.

For the compound `CC(C)n1c(CC[C@@H](O)C[C@@H](O)CC(=O)O)c(-c2ccc(F)cc2)c(-c2ccccc2)c1C(=O)NCc1ccc(C(=O)N(C)C)cc1`, the concentration for half-maximal inhibition (IC50) in test [1] turned out to be 1.2 nM; in the test with Hepatocyte, 4.9 nM; in test [2], 6520 nM. In addition, in the test with Mus musculus, the inhibition in vivo at 1 mg/kg was 38%.

Turning to `CC(C)c1nc(N(C)S(C)(=O)=O)nc(-c2ccc(F)cc2)c1/C=C/[C@@H](O)C[C@@H](O)CC(=O)O` [ROSUVASTATIN], the Activity in test [3] is recorded as -25%. Further, the results for the IC50 (in test [1]; in the test on Hepatocyte; in test [2]) were 3.1 nM, 0.27 nM and 250 nM, respectively. Besides, the inhibition in vivo at 1 mg/kg in the test on Mus musculus was 82%.

Take `Cc1cc(CNC(=O)c2c(-c3ccccc3)c(-c3ccc(F)cc3)c(CC[C@@H](O)C[C@@H](O)CC(=O)O)n2C(C)C)n[nH]1`: the results for the IC50 (in test [1]; with Hepatocyte; in test [2]) were 2.6 nM, 0.5 nM and 10400 nM, respectively.

Turning to `CC(C)n1c(CC[C@@H](O)C[C@@H](O)CC(=O)O)c(-c2ccc(F)cc2)c(-c2ccc(F)cc2)c1C(=O)Nc1cccc(O)c1`, the IC50 in test [1] came to 0.7 nM; with Hepatocyte, 1.2 nM; in test [2] it was 524 nM. Further, in the test on Mus musculus, the inhibition in vivo at 1 mg/kg was 22%.

As to `CCC(C)(C)C(=O)O[C@H]1C[C@@H](C)C=C2C=C[C@H](C)[C@H](CC[C@@H]3C[C@@H](O)CC(=O)O3)[C@H]21` [SIMVASTATIN], the figures for the IC50 (in the test on Hepatocyte; in test [2]) were 1.3 nM and 150 nM, respectively.

Turning to `COc1ccc(CNC(=O)c2c(-c3ccccc3)c(-c3ccc(F)cc3)c(CC[C@@H](O)C[C@@H](O)CC(=O)O)n2C(C)C)cc1`, the results for the IC50 (in test [1]; with Hepatocyte; in test [2]) were 0.8 nM, 0.4 nM and 310 nM, respectively. Besides, the inhibition in vivo at 1 mg/kg in the test on Mus musculus stood at 52%.

For the compound `CC(C)n1c(CC[C@@H](O)C[C@@H](O)CC(=O)O)c(-c2ccc(F)cc2)c(-c2ccccc2)c1C(=O)NCc1ccc(C#N)cc1`, the half-maximal inhibitory concentration (IC50) in test [1] worked out at 0.2 nM; with Hepatocyte it was 0.7 nM; in test [2], 650 nM. Further, the inhibition in vivo at 1 mg/kg in the test with Mus musculus came out at 47%.

With `COCc1ccc(CNC(=O)c2c(-c3ccccc3)c(-c3ccc(F)cc3)c(CC[C@@H](O)C[C@@H](O)CC(=O)O)n2C(C)C)cc1`, the IC50 was 0.7 nM in test [1], 1.5 nM in the test with Hepatocyte and 211 nM in test [2].

On to `CC(C)NC(=O)c1c(-c2ccccc2)c(-c2ccc(F)cc2)c(CC[C@@H](O)C[C@@H](O)CC(=O)O)n1C(C)C`, for which the values for the IC50 (in test [1]; in the test with Hepatocyte; in test [2]) were 15 nM, 1.6 nM and 1930 nM, respectively. In addition, the inhibition in vivo at 1 mg/kg in the test with Mus musculus is 73%.

Take `CNC(=O)c1c(-c2ccccc2)c(-c2ccc(F)cc2)c(CC[C@@H](O)C[C@@H](O)CC(=O)[O-])n1C(C)C.[Na+]`: the Activity in test [3] is on record as -12%. Also, the IC50 is 8.8 nM in test [1], 1.2 nM in the test on Hepatocyte and 5300 nM in test [2]. Moreover, the inhibition in vivo at 1 mg/kg in the test with Mus musculus was 83%.

Turning to `CC(C)n1c(CC[C@@H](O)C[C@@H](O)CC(=O)O)c(-c2ccc(F)cc2)c(-c2ccccc2)c1C(=O)NCc1ccccc1`, the IC50 came to 0.8 nM in test [1], 0.3 nM with Hepatocyte and 44 nM in test [2]. Besides, the inhibition in vivo at 1 mg/kg in the test on Mus musculus amounted to 46%.

For the compound `CC(C)n1c(CC[C@@H](O)C[C@@H](O)CC(=O)[O-])c(-c2ccc(F)cc2)c(-c2ccccc2)c1C(=O)NC1CC1.[Na+]`, the Activity in test [3] is -24%. The IC50 in test [1] is 3.8 nM; in the test with Hepatocyte, 2 nM; in test [2] it was 2780 nM. For the same compound, the inhibition in vivo at 1 mg/kg with Mus musculus worked out at 70%.

As to `CC(C)n1c(CC[C@@H](O)C[C@@H](O)CC(=O)O)c(-c2ccc(F)cc2)c(-c2ccccc2)c1C(=O)Nc1ccc(C(=O)N(C)C)cc1`, the values for the concentration for half-maximal inhibition (IC50) (in test [1]; with Hepatocyte; in test [2]) were 1.4 nM, 0.7 nM and 1110 nM, respectively. The inhibition in vivo at 1 mg/kg in the test with Mus musculus came out at 10%.

Consider `COc1cccc(CNC(=O)c2c(-c3ccccc3)c(-c3ccc(F)cc3)c(CC[C@@H](O)C[C@@H](O)CC(=O)O)n2C(C)C)c1`, for which the IC50 was determined as 1.8 nM in test [1], 0.1 nM in the test on Hepatocyte and 130 nM in test [2].

`CC(C)n1c(CC[C@@H](O)C[C@@H](O)CC(=O)O)c(-c2ccc(F)cc2)c(-c2ccccc2)c1C(=O)NCc1cccc(C(N)=O)c1`: the IC50 in test [1] amounted to 1.2 nM; in the test with Hepatocyte, 0.1 nM; in test [2], 3100 nM. Moreover, the inhibition in vivo at 1 mg/kg with Mus musculus amounted to 22%.

Turning to `CC(C)n1c(CC[C@@H](O)C[C@@H](O)CC(=O)O)c(-c2ccc(F)cc2)c(-c2ccccc2)c1C(=O)Nc1ccc(O)cc1`, the IC50 is 0.4 nM in test [1], 0.5 nM in the test on Hepatocyte and 626 nM in test [2]. Besides, in the test on Mus musculus, the inhibition in vivo at 1 mg/kg came to 48%.

Turning to `CC(C)n1c(CC[C@@H](O)C[C@@H](O)CC(=O)O)c(-c2ccc(F)cc2)c(-c2ccccc2)c1C(=O)NCc1ccccn1`, the IC50 is 0.8 nM in test [1], 0.1 nM in the test with Hepatocyte and 472 nM in test [2]. In addition, the inhibition in vivo at 1 mg/kg in the test with Mus musculus turned out to be 39%.

In the case of `COc1cccc(NC(=O)c2c(-c3ccc(F)cc3)c(-c3ccc(F)cc3)c(CC[C@@H](O)C[C@@H](O)CC(=O)O)n2C(C)C)c1`, the results for the IC50 (in test [1]; in the test on Hepatocyte; in test [2]) were 6.6 nM, 0.3 nM and 50 nM, respectively. Besides, the inhibition in vivo at 1 mg/kg in the test with Mus musculus came to 54%.

With `CC(C)n1c(CC[C@@H](O)C[C@@H](O)CC(=O)O)c(-c2ccc(F)cc2)c(-c2ccccc2)c1C(=O)NCc1ccc(C(=O)O)cc1`, the IC50 was 2.2 nM in test [1], 0.1 nM in the test on Hepatocyte and 7920 nM in test [2]. In the test with Mus musculus, the inhibition in vivo at 1 mg/kg worked out at 7%.

For `CC(C)n1c(CC[C@@H](O)C[C@@H](O)CC(=O)O)c(-c2ccc(F)cc2)c(-c2ccc(F)cc2)c1C(=O)Nc1cccc(C(=O)N(C)C)c1`, the IC50 in test [1] is 0.3 nM; in the test with Hepatocyte, 0.2 nM; in test [2] it was 549 nM. Moreover, in the test with Mus musculus, the inhibition in vivo at 1 mg/kg was found to be 20%.
